Here are results for ten compounds from ChEMBL document CHEMBL3758075, “Synthesis and pharmacological evaluation of nucleoside prodrugs designed to target siderophore biosynthesis in Mycobacterium tuberculosis” (Bioorg Med Chem, 2016).

Series [1] can be described thus: Retention time of compound by RP-HPLC method. In kind it is physicochemical. Summed up: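 Reversed-phase C18 column (5 µm, 4.6 × 250 mm). Mobile phase 20 mM triethylammonium bicarbonate pH 7.5 / acetonitrile. Gradient 5–70% acetonitrile over 10 min, then 90% to 16 min, then 3 min re-equilibration at 5%.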
Series [2] can be described thus: Aqueous stability in pH 1.2 simulated gastric fluid assessed as prodrug remaining at 100 uM after 2 hrs by HPLC method. It is filed as physicochemical. The conditions noted are these: simulated gi fluid, pH 1.2, 2 h. Put shortly:
(§1)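 Compound 100 µM (2% DMSO final) incubated in triplicate at 37 °C in simulated gastric fluid pH 1.2 or 100 mM HEPES pH 7.4. Samples taken at 0 and 120 min, placed on ice and analysed by RP-HPLC for prodrug and released parent; percentage of prodrug remaining at 120 min calculated.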

The nature of series [3]: Aqueous stability in pH 7.4 HEPES buffer assessed as prodrug remaining at 100 uM after 2 hrs by HPLC method. In kind it is physicochemical. Particulars: pH 7.4, 2 h. Summed up:
as §1

The test system of series [4] is Plasma. In words: Half life in CD-1 mouse plasma assessed as N-(N-(((2R,3R,4R,5R)-5-(6-amino-9H-purin-9-yl)-4-fluoro-3-hydroxytetrahydrofuran-2-yl)methyl)sulfamoyl)-2-hydroxybenzamide by HPLC method. It is filed as ADME, cell-free. Summed up: (§2)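 Pooled female plasma (CD-1 mouse, Sprague-Dawley rat, human) preincubated 5 min at 37 °C, then spiked from a 10 mM DMSO stock; triplicate. Samples at 0–360 min quenched with equal volume 10% TCA, centrifuged, supernatant run on HPLC. Half-life or percentage remaining at 6 h derived.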

The test system of series [5] is Plasma. In words: Stability in Sprague-Dawley rat plasma assessed as residual compound after 6 hrs by HPLC method. It is filed as ADME, cell-free. Summed up:
as §2

Series [6] concerns Plasma. In words: Stability in human plasma assessed as residual compound after 6 hrs by HPLC method. It is filed as ADME, cell-free. Summed up:
as §2

Series [7] relates to Plasma. Briefly: Stability in CD-1 mouse plasma assessed as residual compound after 6 hrs by HPLC method. In kind it is ADME, cell-free. Summed up:
as §2

Series [8] in a line: Apparent permeability from apical to basolateral side in human Caco2 cells at 100 uM incubated for 2 hrs by HPLC method. In kind it is ADME, cell-based. Particulars: Caco-2. Put shortly: (§3)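 Caco-2 cells (passage 50–70) grown 21 days on 0.4 µm transwell inserts; wells with TER >300 Ωcm2 used. Apical CAB pH 6.0, basolateral CAB pH 7.4, preincubated 60 min at 65 rpm. Test compound 100 µM in donor with lucifer yellow for tight-junction integrity. Acceptor levels of prodrug plus hydrolyzed parent measured by HPLC over time with cumulative sampling. Papp = flux/(area × C0); efflux ratio = BL-AP/AP-BL.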
(In general: Caco-2 cells form a polarised layer with tight junctions and transporters.)

Series [9] can be described thus: Apparent permeability from basolateral to apical side in human Caco2 cells at 100 uM incubated for 2 hrs by HPLC method. It is filed as ADME, cell-based. Particulars: Caco-2. Put shortly:
as §3

Series [10] can be described thus: Efflux ratio of permeability from basolateral to apical side over apical to basolateral side in human Caco2 cells incubated for 2 hrs by HPLC method. In kind it is ADME, cell-based. The conditions noted are these: Caco-2. Put shortly: as §3
The nature of series [11]: Permeability from apical to basolateral side in human Caco2 cells assessed as prodrug remaining in apical side for 2 hrs by HPLC method. It is filed as ADME, cell-based. The conditions noted are these: caco-2, 2 h. Put shortly:
(§4)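 Bidirectional Caco-2 transwell run (21-day monolayers, TER >300 Ωcm2, apical pH 6.0 / basolateral pH 7.4 buffers, 100 µM donor). Intact prodrug left in the apical and basolateral compartments at 2 h quantified by reversed-phase HPLC, with hydrolysis to parent tracked.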

The nature of series [12]: Permeability from basolateral to apical side in human Caco2 cells assessed as prodrug remaining in apical side for 2 hrs by HPLC method. In kind it is ADME, cell-based. The conditions noted are these: caco-2, 2 h. Put shortly:
as §4

Series [13] in a line: Permeability from apical to basolateral side in human Caco2 cells assessed as prodrug remaining in basolateral side for 2 hrs by HPLC method. In kind it is ADME, cell-based. The conditions noted are these: caco-2, 2 h. Summed up:
as §4

Series [14] can be described thus: Permeability from basolateral to apical side in human Caco2 cells assessed as prodrug remaining in basolateral side for 2 hrs by HPLC method. The conditions noted are these: caco-2, 2 h. In kind it is ADME, cell-based. Summed up:
as §4

The subject of series [15] is Plasma. Briefly: Half life in Sprague-Dawley rat plasma assessed as N-(N-(((2R,3R,4R,5R)-5-(6-amino-9H-purin-9-yl)-4-fluoro-3-hydroxytetrahydrofuran-2-yl)methyl)sulfamoyl)-2-hydroxybenzamide by HPLC method. In kind it is ADME, cell-free. Summed up:
as §2

Series [16] in a line: Aqueous stability in pH 1.2 simulated gastric fluid assessed as compound remaining after 2 hrs by HPLC method. It is filed as physicochemical. Particulars: simulated gi fluid, pH 1.2, 2 h. Put shortly:
as §1

Series [17] is described as follows: Aqueous stability in pH 7.4 HEPES buffer assessed as compound remaining after 2 hrs by HPLC method. In kind it is physicochemical. Particulars: pH 7.4, 2 h. Put shortly:
as §1

Series [18] is described as follows: Drug level in pH 7.4 HEPES buffer treated with 100 uM 9-[3-O-(Acetyl)-2,5-dideoxy-2-fluoro-5-{N-(N-2-hydroxybenzoyl)sulfamoyl}amino-b-D-ribofuranosyl]adenine triethylammonium salt for 2 hrs by HPLC analysis. It is filed as physicochemical. Particulars: pH 7.4, 2 h. Put shortly: as §1

Take `CCCCC(=O)O[C@H]1[C@@H](F)[C@H](n2cnc3c(N)ncnc32)O[C@@H]1CNS(=O)(=O)NC(=O)c1ccccc1O.CCN(CC)CC`: the Retention_time in series [1] is 11.9 min. The Stability was 98% in series [2], 100% in [3], 53% in the series on Plasma [5] and 66% in the series on Plasma [6]. In the series on Plasma [4], the t1/2 amounted to 1.6 h.

What is called Papp A→B is how fast a substance crosses the layer from the apical side. A word on the Papp B→A: it is the apparent permeability from the basolateral to the apical side of a cell layer. In general, efflux ratio refers to a quotient of directional permeabilities that is used to spot active efflux. Turning to `CCC(CC)C(=O)O[C@H]1[C@@H](F)[C@H](n2cnc3c(N)ncnc32)O[C@@H]1CNS(=O)(=O)NC(=O)c1ccccc1O.CCN(CC)CC`, the Stability in series [2] is 100%; in series [3], 100%; in the series with Plasma [7], 83%; with Plasma [5], 93%; in the series with Plasma [6] it was 94%. Besides, the Papp A→B at 2 h, 100 µM in series [8] was determined as 0.5 ×10⁻⁶ cm/s. In [9], the Papp B→A at 2 h, 100 µM was 3.8 ×10⁻⁶ cm/s. In series [10], the efflux ratio at 2 h is 7.6. Also, the permeability was 97% in [11], 78% in [12], 90% in series [13] and 99% in series [14].

In series [1], `CCCCCCCC(=O)O[C@H]1[C@@H](F)[C@H](n2cnc3c(N)ncnc32)O[C@@H]1CNS(=O)(=O)NC(=O)c1ccccc1O.CCN(CC)CC` came in with a Retention_time of 13.7 min. The Stability is 93% in series [2], 98% in series [3] and 86% in the series on Plasma [5]. Moreover, the t1/2 with Plasma [4] was determined as 0.7 h. The apical-to-basolateral permeability (Papp A→B) at 2 h, 100 µM in [8] was 3.9 ×10⁻⁶ cm/s. Also, in series [9], the apparent permeability from basolateral to apical (Papp B→A) at 2 h, 100 µM worked out at 6.9 ×10⁻⁶ cm/s. Further, the efflux ratio at 2 h in series [10] amounted to 1.8. Further, the permeability in [11] was determined as 29%; in [12], 1%; in series [13], 3%; in series [14] it was 90%.

For `Nc1ncnc2c1ncn2[C@@H]1O[C@H](COS(=O)(=O)NC(=O)c2ccccc2O)[C@@H](O)[C@H]1O`, in series [1], the Retention_time was 7.8 min.

Consider `CC(=O)O[C@H]1[C@@H](F)[C@H](n2cnc3c(N)ncnc32)O[C@@H]1CNS(=O)(=O)NC(=O)c1ccccc1O.CCN(CC)CC`, for which, in series [1], the Retention_time was determined as 9.5 min. Besides, the Stability in series [2] is reported as 97%; in series [3], 92%; in the series on Plasma [6], 61%. For the same compound, the t1/2 in the series on Plasma [4] is 4.6 h; with Plasma [15] it was 5.7 h. The Papp A→B at 2 h, 100 µM in series [8] is 1.1 ×10⁻⁶ cm/s. Moreover, in series [9], the Papp B→A at 2 h, 100 µM worked out at 1.6 ×10⁻⁶ cm/s. Moreover, the efflux ratio at 2 h in [10] amounted to 1.5. Further, the permeability was 93% in [11], 88% in [12], 81% in series [13] and 86% in [14].

`Nc1ncnc2c1ncn2[C@@H]1O[C@H](CNS(=O)(=O)NC(=O)c2ccccc2O)[C@@H](O)[C@H]1F` showed a Retention_time in series [1] of 8.9 min. Also, the Stability in series [16] and in series [17] was 100% in each case. In addition, the Drug metabolism result in series [18] was “metabolite_detected”.

For `CCC(=O)O[C@H]1[C@@H](F)[C@H](n2cnc3c(N)ncnc32)O[C@@H]1CNS(=O)(=O)NC(=O)c1ccccc1O.CCN(CC)CC`, the Retention_time in series [1] is listed as 10 min. In addition, the Stability in [2] is given as 97%; in [3], 100%; with Plasma [5] it was 58%; in the series with Plasma [6], 70%. Besides, the t1/2 with Plasma [4] was 3.3 h.

In series [1], `CCCC(=O)O[C@H]1[C@@H](F)[C@H](n2cnc3c(N)ncnc32)O[C@@H]1CNS(=O)(=O)NC(=O)c1ccccc1O.CCN(CC)CC` had a Retention_time of 10.4 min. For the same compound, the Stability was 97% in [2], 100% in series [3], 61% in the series on Plasma [5] and 64% in the series on Plasma [6]. Moreover, in the series on Plasma [4], the t1/2 stood at 2.2 h. Moreover, the Papp A→B at 2 h, 100 µM in [8] was 0.5 ×10⁻⁶ cm/s. In addition, the Papp B→A at 2 h, 100 µM in series [9] turned out to be 3.5 ×10⁻⁶ cm/s. The efflux ratio at 2 h in series [10] stood at 7. The permeability in [11] was determined as 74%; in series [12], 15%; in series [13], 63%; in series [14] it was 93%.

In the case of `CCCCCCCCCCCC(=O)O[C@H]1[C@@H](F)[C@H](n2cnc3c(N)ncnc32)O[C@@H]1CNS(=O)(=O)NC(=O)c1ccccc1O.CCN(CC)CC`, the Retention_time in series [1] is recorded as 9.9 min. Also, the Stability in [2] is reported as 76%; in series [3], 100%; with Plasma [5], 95%; with Plasma [6] it was 98%. In the series on Plasma [4], the t1/2 amounted to 1.6 h.

`CC(C)C(=O)O[C@H]1[C@@H](F)[C@H](n2cnc3c(N)ncnc32)O[C@@H]1CNS(=O)(=O)NC(=O)c1ccccc1O.CCN(CC)CC` registered a Retention_time in series [1] of 10.7 min. The Stability in series [2] was 98%; in series [3] it was 100%; in the series with Plasma [5], 72%. Moreover, the t1/2 in the series on Plasma [4] is 3.7 h. The Papp A→B at 2 h, 100 µM in [8] amounted to 0.4 ×10⁻⁶ cm/s. For the same compound, the Papp B→A at 2 h, 100 µM in series [9] was found to be 3.4 ×10⁻⁶ cm/s. Besides, the efflux ratio at 2 h in series [10] was determined as 8.5. Moreover, the permeability is given as 88% in [11], 53% in series [12], 73% in series [13] and 95% in series [14].
